Several values for one entry are separate records, joined by “and”; a condition that tells them apart may be missing. Equal entries are not always repeated. Marks after values point to notes of the source that are not given here.
What was measured:
[1] = Tissue distribution after single IP or PO dose; format: in vivo, BALB/c mice; conditions: for MRT inf / Vd/F / concentration at 30 min / half-life / k el / tissue uptake / Tmax: 10 mg/kg; for Tmax / AUC0–t / Cl/F: mean ± SEM
How it was run: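 Same single 10 mg/kg IP or PO dosing in female BALB/c mice. Liver, heart, spleen, kidneys and lungs taken at 0.17, 0.5, 1 and 3 h (n = 5), saline-flushed and snap-frozen. Tissue homogenized 1:4 w/v in pH 7.4 saline, liquid–liquid extracted with internal standard, quantified by SFC-MS/MS. Localization index = tissue %ID/g over plasma %ID/mL; mean ± SEM.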

[2] = Stability of MBQ-167 in mouse plasma; format: physicochemical; conditions: for postpreparative stability RE%: 8 h; for short term stability RE%: 4 h at benchtop; for freeze–thaw stability RE% / long term stability RE%: −80 °C; for freeze–thaw stability RE%: 3 cycles 24 h
How it was run: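 Spiked mouse plasma QCs (calibration 1.5–1000 ng/mL) quantified by SFC-MS/MS after protein precipitation; RE% against nominal. Short-term: 2.5 and 950 ng/mL, 4 h at room temperature. Postpreparative: three QC levels (2.5, 450, 950 ng/mL) held at 4 °C. Long-term: −80 °C for 15 and 134 days. Freeze–thaw: three 24 h cycles at −80 °C.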

[3] = Plasma pharmacokinetics after single IP or PO dose; format: in vivo, Balb/c mice
How it was run: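 Female BALB/c mice, 4–5 weeks old, acclimated 1 week. Single 10 mg/kg dose (0.1 mL in 12.5% ethanol/12.5% cremophor/75% PBS, pH 7.4), IP or oral gavage. Five mice per time point (0.08–12 h) bled by cardiac puncture into citrate. Plasma protein-precipitated and analysed by SFC-MS/MS (ESI+, m/z 339.1→179.9). λz by terminal log-linear regression; relative bioavailability PO vs IP.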

[4] = MBQ-167 distribution in mouse mammary tumors; format: in vivo, SCID mice; conditions: 2.5 mg/kg BW 24 h prior to sacrifice, 3-month multiple low-dose regimen
How it was run: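 Female SCID mice, 4 weeks old, received 2 × 10^6 GFP-tagged MDA-MB-468 cells into the mammary fat pad. After 1 week, vehicle or 2.5 mg/kg ip was given three times weekly for 3 months. Twenty-four hours after the last dose, five mice per arm got 10 mg/kg 30 min before sacrifice. Tumours were saline-flushed, snap-frozen, homogenized, extracted and quantified by SFC-MS/MS (n = 5).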

Cdc42 = conditions: read-out: IC50 for Cdc42 activation; cited from earlier work
[5] = Stability of MBQ-167 in mouse liver; format: physicochemical; conditions: for postpreparative stability RE% / short term stability RE% / freeze–thaw stability RE% / long term stability RE%: liver; for postpreparative stability RE%: 8 h; for short term stability RE%: 3 h in an ice bucket; for freeze–thaw stability RE% / long term stability RE%: −80 °C; for freeze–thaw stability RE%: 3 cycles 24 h; for long term stability RE%: 90 days
How it was run: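 Spiked mouse tissue QCs (calibration 10–1000 ng/mL) quantified by SFC-MS/MS; RE% against nominal. Short-term: 15 and 950 ng/mL, 3 h in an ice bucket. Postpreparative: 15, 450 and 950 ng/mL, 8 h at 4 °C. Long-term: −80 °C for 90 days. Freeze–thaw: three 24 h cycles at −80 °C.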

[6] = tested on: HER2-type mammary fat pad tumor; conditions: 10 mg/kg BW; immunocompromised mice; cited from earlier work
[7] = reported for other anticancer drugs; cited from earlier work
[8] = female, BALB/c, mouse, heart, ip
[9] = female, BALB/c, mouse, heart, po
[10] = female, BALB/c, mouse, kidneys, ip
[11] = female, BALB/c, mouse, kidneys, po
[12] = female, BALB/c, mouse, liver, ip
[13] = female, BALB/c, mouse, liver, po
[14] = female, BALB/c, mouse, lungs, ip
[15] = female, BALB/c, mouse, lungs, po
[16] = female, BALB/c, mouse, spleen, ip
[17] = female, BALB/c, mouse, spleen, po
[18] = female, BALB/c, mouse, plasma, ip, 10 mg/kg
[19] = female, BALB/c, mouse, plasma, po, 10 mg/kg
[20] = plasma, intraperitoneal 10 mg/kg, mean ± SEM

CCn1c2ccccc2c2cc(-n3nncc3-c3ccccc3)ccc21 [MBQ-167]
MRT inf [1, 8]: 0.98 ± 0.01 h
Vd/F [1, 8]: 0.334 ± 0.139 L
concentration at 30 min [1, 8]: 797 ng/g
half-life [1, 8]: 0.97 ± 0.12 h
k el [1, 8]: 0.000206 s⁻¹
tissue uptake [1, 8]: 0.4 ± 0.11 %ID/g
Tmax ([1]; female, BALB/c, mouse, heart, ip, Tmax, IP 10 mg/kg): 0.5 h
MRT inf [1, 9]: 1.03 ± 0.05 h
Vd/F [1, 9]: 0.674 ± 0.101 L
half-life [1, 9]: 1.34 ± 0.03 h
k el [1, 9]: 0.000144 s⁻¹
tissue uptake [1, 9]: 0.22 ± 0.03 %ID/g
Tmax ([1]; female, BALB/c, mouse, heart, po, Tmax, PO 10 mg/kg): 0.5 h
MRT inf [1, 10]: 2.12 ± 0.07 h
Vd/F [1, 10]: 0.023 ± 0.012 L
concentration at 30 min [1, 10]: 10500 ng/g
half-life [1, 10]: 1.39 ± 0.08 h
k el [1, 10]: 0.000139 s⁻¹
tissue uptake [1, 10]: 6 ± 1.4 %ID/g
MRT inf [1, 11]: 2.7 ± 0.5 h
Vd/F [1, 11]: 0.188 ± 0.035 L
half-life [1, 11]: 3.4 ± 0.9 h
k el [1, 11]: 6.67e-05 s⁻¹
tissue uptake [1, 11]: 1.6 ± 0.4 %ID/g
MRT inf [1, 12]: 3.56 ± 0.83 h
Vd/F [1, 12]: 0.07 ± 0.009 L
concentration at 30 min [1, 12]: 4560 ng/g
half-life [1, 12]: 2.24 ± 0.81 h
k el [1, 12]: 0.000139 s⁻¹
tissue uptake [1, 12]: 2.3 ± 0.2 %ID/g
Tmax ([1]; female, BALB/c, mouse, liver, ip, Tmax, IP 10 mg/kg): 0.5 h
MRT inf [1, 13]: 5 ± 1 h
Vd/F [1, 13]: 0.135 ± 0.108 L
half-life [1, 13]: 1.9 ± 0.6 h
k el [1, 13]: 0.000119 s⁻¹
tissue uptake [1, 13]: 1.6 ± 0.7 %ID/g
Tmax ([1]; female, BALB/c, mouse, liver, po, Tmax, PO 10 mg/kg): 0.5 h
MRT inf [1, 14]: 1.27 ± 0.06 h
Vd/F [1, 14]: 0.201 ± 0.038 L
half-life [1, 14]: 1.84 ± 0.24 h
k el [1, 14]: 0.000108 s⁻¹
tissue uptake [1, 14]: 0.72 ± 0.08 %ID/g
Tmax ([1]; female, BALB/c, mouse, lungs, ip, Tmax, IP 10 mg/kg): 0.5 h
MRT inf [1, 15]: 0.89 ± 0.08 h
Vd/F [1, 15]: 0.01 ± 0.004 L
half-life [1, 15]: 0.89 ± 0.18 h
k el [1, 15]: 0.000242 s⁻¹
tissue uptake [1, 15]: 13 ± 5 %ID/g
Tmax ([1]; female, BALB/c, mouse, lungs, po, Tmax, PO 10 mg/kg): 0.5 h
MRT inf [1, 16]: 2 ± 0.08 h
Vd/F [1, 16]: 0.268 ± 0.135 L
concentration at 30 min [1, 16]: 1620 ng/g
half-life [1, 16]: 1.89 ± 0.11 h
k el [1, 16]: 0.000103 s⁻¹
tissue uptake [1, 16]: 0.81 ± 0.16 %ID/g
MRT inf [1, 17]: 5.7 ± 0.2 h
Vd/F [1, 17]: 0.535 ± 0.042 L
half-life [1, 17]: 11 ± 3 h
k el [1, 17]: 2.22e-05 s⁻¹
tissue uptake [1, 17]: 0.26 ± 0.06 %ID/g
AUC0–t ([1]; heart, IP 10 mg/kg): 0.46 ± 0.14 h %ID/g
Cl/F ([1]; heart, IP 10 mg/kg): 224 ± 66 mL/h
AUC0–t ([1]; heart, PO 10 mg/kg): 0.22 ± 0.03 h %ID/g
Cl/F ([1]; heart, PO 10 mg/kg): 347 ± 44 mL/h
AUC0–t ([1]; kidneys, IP 10 mg/kg): 16.3 ± 7.2 h %ID/g
Cl/F ([1]; kidneys, IP 10 mg/kg): 12 ± 7 mL/h
AUC0–t ([1]; kidneys, PO 10 mg/kg): 2.5 ± 0.9 h %ID/g
Cl/F ([1]; kidneys, PO 10 mg/kg): 51 ± 25 mL/h
AUC0–t ([1]; liver, IP 10 mg/kg): 3.9 ± 1.3 h %ID/g
Cl/F ([1]; liver, IP 10 mg/kg): 31 ± 13 mL/h
AUC0–t ([1]; liver, PO 10 mg/kg): 4 ± 2 h %ID/g
Cl/F ([1]; liver, PO 10 mg/kg): 37 ± 23 mL/h
AUC0–t ([1]; lungs, IP 10 mg/kg): 0.86 ± 0.20 h %ID/g
Cl/F ([1]; lungs, IP 10 mg/kg): 82 ± 26 mL/h
AUC0–t ([1]; lungs, PO 10 mg/kg): 17 ± 7 h %ID/g
Cl/F ([1]; lungs, PO 10 mg/kg): 10 ± 6 mL/h
Tmax ([1]; lungs, PO 10 mg/kg): 0.28 ± 0.11 h
AUC0–t ([1]; spleen, IP 10 mg/kg): 1.4 ± 0.5 h %ID/g
Cl/F ([1]; spleen, IP 10 mg/kg): 93 ± 42 mL/h
AUC0–t ([1]; spleen, PO 10 mg/kg): 1.5 ± 0.2 h %ID/g
Cl/F ([1]; spleen, PO 10 mg/kg): 44 ± 16 mL/h
stability in plasma (±15% RSD, RE) ([2]; incubation at ambient temperature for four hours): stable
postpreparative stability in autosampler conditions ([2]; plasma, 4 °C): 8 h
long-term stability at −80 °C ([2]; plasma, high drug concentration): 134 days
long-term stability at −80 °C ([2]; plasma, low drug concentration): 15 days
postpreparative stability RE% ([2]; plasma, spiked 2.5 ng/mL, 4 °C): 8.0%
short term stability RE% ([2]; plasma, spiked 2.5 ng/mL): 4.0%
freeze–thaw stability RE% ([2]; plasma, spiked 2.5 ng/mL): –2.7%
long term stability RE% ([2]; plasma, spiked 2.5 ng/mL, 15 days): 12.6 ^b %
postpreparative stability RE% ([2]; plasma, spiked 950 ng/mL, 4 °C): 15.2%
short term stability RE% ([2]; plasma, spiked 950 ng/mL): –0.5%
freeze–thaw stability RE% ([2]; plasma, spiked 950 ng/mL): –1.2%
long term stability RE% ([2]; plasma, spiked 950 ng/mL, 134 days): –1.0 ^d %
freeze–thaw stability ([2]; plasma, three freeze–thaw cycles lasting 24 h): stable
systemic clearance adjusted by F ([3]; PO administration): 136.5 mL/h
clearance ([3]; female, BALB/c, mouse, plasma, 10 mg/kg): ~83.3 mL/min/kg
AUC(0-t) [3, 18]: 1640 ± 291 ng·h/mL
Cmax [3, 18]: 2970 ± 1380 ng/mL
MRT inf [3, 18]: 1.9 ± 0.1 h
Tmax [3, 18]: 0.22 ± 0.14 h
concentration at 30 min [3, 18]: 840 ng/mL
half-life [3, 18]: 2.17 ± 0.06 h
AUC(0-t) [3, 19]: 585 ± 150 ng·h/mL
Cmax [3, 19]: 619 ± 195 ng/mL
MRT inf [3, 19]: 1.9 ± 0.1 h
Tmax [3, 19]: 0.5 h
half-life [3, 19]: 2.6 ± 0.2 h
time to elimination from plasma and tissues ([3]; following administration by both routes): 6 to 8 h
drug remaining in the bloodstream ([3]; from apparent volume of distribution vs blood volume 1.5–2.0 mL): less than 1%
clearance rate as share of liver blood flow in the mouse ([3]; mouse, in vivo): ~85%
F (relative bioavailability) ([3]; oral gavage relative to IP, 10 mg/kg, mean ± SEM): 35% and 35 ± 3%
Cl/F [3, 20]: 129 mL/h and 129 ± 24 mL/h
Kel [3, 20]: 0.320 ± 0.009 h^–^1
Kel ([3]; plasma, oral gavage 10 mg/kg, mean ± SEM): 0.27 ± 0.02 h^–^1
Cl/F ([3]; plasma, oral gavage 10 mg/kg, mean ± SEM, 10 mg/kg): 390 mL/h and 390 ± 111 mL/h
detection of MBQ-167 in tumor [4]: not detected
stability in tissues ([5]; incubation in an ice bucket for 3 h): stable
postpreparative stability RE% ([5]; spiked 15 ng/mL, 4 °C): –15%
short term stability RE% ([5]; spiked 15 ng/mL): 0.1%
freeze–thaw stability RE% ([5]; spiked 15 ng/mL): 1.5%
long term stability RE% ([5]; spiked 15 ng/mL): 6.5%
postpreparative stability RE% ([5]; spiked 950 ng/mL, 4 °C): –6.7%
short term stability RE% ([5]; spiked 950 ng/mL): –12.2%
freeze–thaw stability RE% ([5]; spiked 950 ng/mL): –3.2%
long term stability RE% ([5]; spiked 950 ng/mL): 9.2%
postpreparative stability in autosampler conditions ([5]; tissues, 4 °C): 8 h
long-term stability at −80 °C ([5]; tissues, both low and high concentrations of quality control samples): 90 days
freeze–thaw stability ([5]; tissues, three freeze–thaw cycles lasting 24 h): stable
reduction of HER2-type mammary fat pad tumor growth [6]: ~90%
reduction of metastasis [6]: ~90% and ~99%

CS(=O)(=O)CCNCc1ccc(-c2ccc3ncnc(Nc4ccc(OCc5cccc(F)c5)c(Cl)c4)c3c2)o1 [lapatinib]
bioavailability (F) [7]: 43–50%

CCn1c2ccccc2c2cc(Nc3ccnc(NCCCN4CCOCC4)n3)ccc21 [EHop-016]
bioavailability (F) [7]: 40%

Reference: PMC6843717 (ACS Omega, 2019)
